Test results published in ChEMBL document CHEMBL5724801, “EUbOPEN Chemogenomics Library - Multiplex” (2024).
Values joined by “and” are separate entries in the source; they are usually repeats but may differ in a detail not shown here. Equal entries are not always repeated.

System: U2OS
Assay: Multiplex assay against U2OS
Assay type: toxicity, cell-based
Conditions: human
Procedure, shortened: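 Values for tubulin, mitochondrial-mass and membrane-permeability phenotypes are per cents of cells with healthy nuclei. These cells were identified by CellPathfinder machine-learning gating of live cells that had been stained at seeding with Hoechst33342, BioTracker Green Microtubule Cytoskeleton Dye, MitoTracker Red and Annexin V Alexa Fluor 680 and imaged on a CQ1 microscope at 37°C and 5% CO2 after compound addition. The gating first set Hoechst high-intensity objects apart from normal cells, then split normal cells into healthy, pyknosed or fragmented nuclei, and pyknosed cells into mitotic or apoptotic.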

[1] = 12 h, 1 µM, compound concentration 1 uM
[2] = 12 h, 10 µM, compound concentration 10 uM
[3] = 24 h, 1 µM, compound concentration 1 uM
[4] = 24 h, 10 µM, compound concentration 10 uM
[5] = 48 h, 1 µM, compound concentration 1 uM
[6] = 48 h, 10 µM, compound concentration 10 uM

Compound: CC[C@H]1OC(=O)[C@H](C)[C@@H](O[C@H]2C[C@@](C)(OC)[C@@H](O)[C@H](C)O2)[C@H](C)[C@@H](O[C@@H]2O[C@H](C)C[C@H](N(C)C)[C@H]2O)[C@@]2(C)CC(C)=C(O2)[C@H](C)[C@@H](O)[C@]1(C)O
- Population Apoptotic (%) [1]: 50% and 84%
- Population Fragmented Nuclei (%) [1]: 19% and 23%
- Population Healthy Nuclei (%) [1]: 63% and 62%
- Population Hoechst High Intensity Objects (%) [1]: 3% and 1%
- Population Membrane Permeable-Phenotype (%) [1]: 33% and 21%
- Population Mitochondria Different-Phenotype (%) [1]: 23% and 14%
- Population Normal (%) [1]: 96% and 98%
- Population Pyknosed Nuclei (%) [1]: 17% and 14%
- Population Tubulin-Different-Phenotype (%) [1]: 25% and 14%
- Total Cell Count [1]: 226 and 91
- Population Apoptotic (%) [2]: 65% and 73%
- Population Fragmented Nuclei (%) [2]: 34% and 21%
- Population Healthy Nuclei (%) [2]: 40% and 47%
- Population Hoechst High Intensity Objects (%) [2]: 7% and 4%
- Population Membrane Permeable-Phenotype (%) [2]: 82% and 72%
- Population Mitochondria Different-Phenotype (%) [2]: 63% and 81%
- Population Mitotic Cells (%) [2]: 34% and 26%
- Population Normal (%) [2]: 92% and 95%
- Population Pyknosed Nuclei (%) [2]: 25% and 31%
- Population Tubulin-Different-Phenotype (%) [2]: 89% and 96%
- Total Cell Count [2]: 223 and 128
- Population Apoptotic (%) [3]: 65% and 72%
- Population Fragmented Nuclei (%) [3]: 20% and 19%
- Population Healthy Nuclei (%) [3]: 63% and 64%
- Population Hoechst High Intensity Objects (%) [3]: 4% and 5%
- Population Membrane Permeable-Phenotype (%) [3]: 20% and 14%
- Population Mitochondria Different-Phenotype (%) [3]: 15% and 14%
- Population Mitotic Cells (%) [3]: 35% and 27%
- Population Normal (%) [3]: 95% and 94%
- Population Pyknosed Nuclei (%) [3]: 16%
- Population Tubulin-Different-Phenotype (%) [3]: 17% and 10%
- Total Cell Count [3]: 256 and 115
- Population Apoptotic (%) [4]: 67% and 82%
- Population Fragmented Nuclei (%) [4]: 33% and 24%
- Population Healthy Nuclei (%) [4]: 36% and 45%
- Population Hoechst High Intensity Objects (%) [4]: 5% and 4%
- Population Membrane Permeable-Phenotype (%) [4]: 56% and 75%
- Population Mitochondria Different-Phenotype (%) [4]: 65% and 86%
- Population Mitotic Cells (%) [4]: 32% and 17%
- Population Normal (%) [4]: 94% and 95%
- Population Pyknosed Nuclei (%) [4]: 29% and 30%
- Population Tubulin-Different-Phenotype (%) [4]: 76% and 88%
- Total Cell Count [4]: 210 and 121
- Population Apoptotic (%) [5]: 67% and 78%
- Population Fragmented Nuclei (%) [5]: 19% and 32%
- Population Healthy Nuclei (%) [5]: 54% and 58%
- Population Hoechst High Intensity Objects (%) [5]: 9% and 2%
- Population Membrane Permeable-Phenotype (%) [5]: 13% and 12%
- Population Mitochondria Different-Phenotype (%) [5]: 8% and 12%
- Population Mitotic Cells (%) [5]: 32% and 21%
- Population Normal (%) [5]: 91% and 97%
- Population Pyknosed Nuclei (%) [5]: 26% and 9%
- Population Tubulin-Different-Phenotype (%) [5]: 11% and 7%
- Total Cell Count [5]: 300 and 147
- Population Apoptotic (%) [6]: 85% and 83%
- Population Fragmented Nuclei (%) [6]: 37% and 20%
- Population Healthy Nuclei (%) [6]: 31% and 42%
- Population Hoechst High Intensity Objects (%) [6]: 7% and 9%
- Population Membrane Permeable-Phenotype (%) [6]: 58% and 62%
- Population Mitochondria Different-Phenotype (%) [6]: 55% and 81%
- Population Mitotic Cells (%) [6]: 14% and 16%
- Population Normal (%) [6]: 92% and 90%
- Population Pyknosed Nuclei (%) [6]: 31% and 36%
- Population Tubulin-Different-Phenotype (%) [6]: 63% and 88%
- Total Cell Count [6]: 236 and 112
